One data set deals with Haemophilus influenzae. As to the kind of experiment: Antimicrobial activity against Haemophilus influenzae by broth microdilution/CLSI method. Type of data set: functional. In general terms: In broth dilution the organism is exposed to a series of concentrations in liquid medium.
The target in the next data set is DNA gyrase subunit B (Staphylococcus aureus, UniProt P0A0K8). Briefly: Inhibition of ATPase activity of Staphylococcus aureus GyrB. The method, boiled down: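 IC50 was determined against S. aureus GyrB in the routine screening assay. The enzyme concentration limits resolution below 10 nM.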
In data set [1] the target is T1, ATP-binding cassette sub-family C member 2 (Homo sapiens, UniProt Q92887). As to the kind of experiment: Inhibition of ATPase activity of human MRP2 assessed as inorganic phosphate.
Another data set has as its system Moraxella catarrhalis. Briefly: Antimicrobial activity against Moraxella catarrhalis by broth microdilution/CLSI method. The data set is classed as functional.
Data set [2] has as its target T2, ATP-binding cassette sub-family C member 2 (Rattus norvegicus, UniProt Q63120). Briefly: Stimulation of ATPase activity of rat Mrp2 assessed as inorganic phosphate.
Data set [3] can be described thus: Dissociation constant, pKa of the compound. Type of data set: physicochemical.
Data set [4] is described as follows: Bioavailability in Wistar rat at 10 mg/kg, […]. The data set is classed as ADME, organism-based. To be noted: in vivo.
Data set [5] concerns the target T1, ATP-binding cassette sub-family C member 2. Briefly: Stimulation of ATPase activity of human MRP2 assessed as inorganic phosphate.
The nature of data set [6]: Ratio of MIC for methicillin, quinolone-resistant Staphylococcus aureus to fraction unbound in human plasma. Type of data set: ADME.
Data set [7] can be described thus: Percentage unbound in human plasma. Type of data set: ADME, cell-free.
The next data set concerns Streptococcus pneumoniae. Briefly: Antibacterial activity against Streptococcus pneumoniae by broth microdilution/CLSI method. The data set is classed as functional.
Data set [8] in a line: Clearance in dog at 10 mg/kg, iv. The data set is classed as ADME, organism-based, Canis lupus familiaris. On the set-up: dose 10 mg/kg, route intravenous. The note with it: plasma.
Data set [9] in a line: Clearance in TR-negative Wistar rat at 10 mg/kg, iv. The data set is classed as ADME, organism-based. To be noted: in vivo. Set-up: dose 10 mg/kg, route intravenous.
The test system of data set [10] is Escherichia coli. Briefly: Antimicrobial activity against Escherichia coli tolC- by broth microdilution/CLSI method. Type of data set: functional.
Data set [11] in a line: Percentage unbound in dog plasma. Type of data set: ADME, cell-free, Canis lupus familiaris.
The nature of data set [12]: Clearance in Wistar rat at 10 mg/kg, iv. Type of data set: ADME, organism-based. To be noted: in vivo. On the set-up: dose 10 mg/kg, route intravenous.
The subject of data set [13] is Staphylococcus aureus. As to the kind of experiment: Antimicrobial activity against methicillin-sensitive Staphylococcus aureus by broth microdilution/CLSI method. The data set is classed as functional.
The target of data set [14] is T2, ATP-binding cassette sub-family C member 2. As to the kind of experiment: Inhibition of ATPase activity of rat Mrp2 assessed as inorganic phosphate.
In data set [15] the test system is Staphylococcus aureus. Briefly: Antimicrobial activity against methicillin, quinolone-resistant Staphylococcus aureus by broth microdilution/CLSI method. The data set is classed as functional.
Data set [16] is described as follows: Clearance in CD1 mouse at 10 mg/kg, iv. The data set is classed as ADME, organism-based. On the set-up: dose 10 mg/kg, route intravenous. To be noted: in vivo.
Data set [17] deals with Escherichia coli. Briefly: Antimicrobial activity against wild-type Escherichia coli Eco523 by broth microdilution/CLSI method. The data set is classed as functional.
The nature of data set [18]: Clearance in rat at 10 mg/kg, iv. The data set is classed as ADME, organism-based. Set-up: dose 10 mg/kg, route intravenous. The note with it: in vivo.
Another data set has as its system Streptococcus pyogenes. As to the kind of experiment: Antimicrobial activity against Streptococcus pyogenes by broth microdilution/CLSI method. Type of data set: functional.
Data set [19] can be described thus: Octanol-phosphate buffer distribution coefficient, log D of the compound at pH 7.4 by shake flask method. Type of data set: physicochemical.
A short description of data set [20]: Solubility of the compound. The data set is classed as physicochemical.
Data set [21] in a line: Bioavailability in dog at 10 mg/kg, iv. Type of data set: ADME, organism-based, Canis lupus familiaris. The note with it: plasma.
Data set [22] can be described thus: Percentage unbound in mouse plasma. The data set is classed as ADME, cell-free.
A short description of data set [23]: Percentage unbound in rat plasma. The data set is classed as ADME, cell-free.
Where [24] appears, read: Haemophilus influenzae, read-out: MIC.
Setting [25] is: Moraxella catarrhalis, read-out: MIC.
The mark [26] stands for this setting: Streptococcus pneumoniae, read-out: MIC.
Where [27] appears, read: Escherichia coli, read-out: MIC.
The mark [28] stands for this setting: Staphylococcus aureus, read-out: MIC.
Where [29] appears, read: Escherichia coli, Eco523, read-out: MIC.

Converted amounts (≈) assume the structure as drawn. Bounds are passed on as bounds.

As usually defined, the IC50 is the midpoint of a concentration-inhibition curve. In general, EC50 refers to the midpoint of the concentration-response curve. Usually pKa stands for the pH at which an ionisable group is half protonated. For orientation: bioavailability means the share of a dose that reaches the circulation, judged against a reference dose that is usually intravenous. Read a low bioavailability as little systemic uptake. In general, fraction unbound refers to the share of the substance not bound to proteins or other matrix. A lower fraction unbound goes with extensive binding. As usually defined, the clearance is the rate of elimination divided by the concentration. One may read the logD as the decadic logarithm of the distribution of all forms, ionised or not, between an organic phase and buffer at a given pH. The solubility is the concentration that dissolves in the medium under given conditions. A high value points to a readily soluble substance.

DNA gyrase subunit B, sequence (P0A0K8 whole entry): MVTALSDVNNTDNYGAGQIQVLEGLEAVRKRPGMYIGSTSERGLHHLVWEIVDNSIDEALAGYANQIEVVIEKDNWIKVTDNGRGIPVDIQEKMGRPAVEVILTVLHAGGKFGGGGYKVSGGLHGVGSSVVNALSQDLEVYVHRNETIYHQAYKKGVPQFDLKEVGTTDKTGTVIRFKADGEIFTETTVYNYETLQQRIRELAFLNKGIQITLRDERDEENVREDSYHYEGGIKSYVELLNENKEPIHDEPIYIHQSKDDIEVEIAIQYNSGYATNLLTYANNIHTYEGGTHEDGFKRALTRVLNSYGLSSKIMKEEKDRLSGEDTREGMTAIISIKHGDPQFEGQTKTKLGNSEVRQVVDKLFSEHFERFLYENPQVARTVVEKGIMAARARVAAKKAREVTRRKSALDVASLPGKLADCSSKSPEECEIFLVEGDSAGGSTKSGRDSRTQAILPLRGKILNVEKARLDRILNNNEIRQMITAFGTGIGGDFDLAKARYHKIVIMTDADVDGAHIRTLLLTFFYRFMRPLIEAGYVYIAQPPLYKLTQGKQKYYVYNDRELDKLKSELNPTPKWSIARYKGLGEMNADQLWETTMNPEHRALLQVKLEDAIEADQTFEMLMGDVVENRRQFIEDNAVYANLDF
T2 sequence (Q63120 whole entry): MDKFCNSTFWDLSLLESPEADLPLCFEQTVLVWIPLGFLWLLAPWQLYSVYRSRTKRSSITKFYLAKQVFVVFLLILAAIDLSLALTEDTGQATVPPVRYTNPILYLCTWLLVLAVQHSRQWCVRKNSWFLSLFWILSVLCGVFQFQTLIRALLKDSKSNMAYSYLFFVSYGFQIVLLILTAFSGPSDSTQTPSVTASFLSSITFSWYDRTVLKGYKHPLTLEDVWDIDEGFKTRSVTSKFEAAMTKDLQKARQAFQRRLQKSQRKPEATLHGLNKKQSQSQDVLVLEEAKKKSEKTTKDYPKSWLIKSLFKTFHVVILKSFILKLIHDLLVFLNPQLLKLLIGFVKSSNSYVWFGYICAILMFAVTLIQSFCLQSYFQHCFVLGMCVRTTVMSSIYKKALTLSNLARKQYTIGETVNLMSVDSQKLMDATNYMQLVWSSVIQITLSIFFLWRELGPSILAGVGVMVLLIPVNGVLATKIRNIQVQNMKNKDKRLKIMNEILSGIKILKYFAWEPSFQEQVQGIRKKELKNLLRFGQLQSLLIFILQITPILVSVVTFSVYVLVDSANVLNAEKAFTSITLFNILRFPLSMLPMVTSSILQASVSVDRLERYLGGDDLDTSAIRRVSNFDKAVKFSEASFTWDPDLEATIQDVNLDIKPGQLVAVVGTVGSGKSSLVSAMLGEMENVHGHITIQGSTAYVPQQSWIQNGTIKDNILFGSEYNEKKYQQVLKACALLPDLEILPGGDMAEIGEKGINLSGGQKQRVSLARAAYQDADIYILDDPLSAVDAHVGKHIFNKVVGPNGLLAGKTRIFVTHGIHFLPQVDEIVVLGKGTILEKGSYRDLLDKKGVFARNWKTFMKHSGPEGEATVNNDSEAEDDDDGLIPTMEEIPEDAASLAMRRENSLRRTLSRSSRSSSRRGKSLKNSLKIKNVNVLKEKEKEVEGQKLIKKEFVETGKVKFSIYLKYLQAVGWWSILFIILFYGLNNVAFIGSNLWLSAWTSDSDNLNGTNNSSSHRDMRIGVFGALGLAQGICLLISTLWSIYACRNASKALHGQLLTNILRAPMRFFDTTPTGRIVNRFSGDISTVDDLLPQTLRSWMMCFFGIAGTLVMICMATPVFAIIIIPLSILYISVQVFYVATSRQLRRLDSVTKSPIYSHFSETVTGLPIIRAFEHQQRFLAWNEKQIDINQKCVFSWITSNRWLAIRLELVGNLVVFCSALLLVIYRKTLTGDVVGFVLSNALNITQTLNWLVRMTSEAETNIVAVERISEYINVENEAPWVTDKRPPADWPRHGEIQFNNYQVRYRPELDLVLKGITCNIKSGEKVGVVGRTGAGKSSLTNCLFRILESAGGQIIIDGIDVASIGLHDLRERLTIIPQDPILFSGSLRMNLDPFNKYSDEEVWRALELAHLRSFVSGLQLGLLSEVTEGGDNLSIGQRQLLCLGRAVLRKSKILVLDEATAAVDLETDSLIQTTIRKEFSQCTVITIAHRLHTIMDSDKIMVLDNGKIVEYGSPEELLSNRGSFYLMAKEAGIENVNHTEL
T1 sequence (Q92887 whole entry): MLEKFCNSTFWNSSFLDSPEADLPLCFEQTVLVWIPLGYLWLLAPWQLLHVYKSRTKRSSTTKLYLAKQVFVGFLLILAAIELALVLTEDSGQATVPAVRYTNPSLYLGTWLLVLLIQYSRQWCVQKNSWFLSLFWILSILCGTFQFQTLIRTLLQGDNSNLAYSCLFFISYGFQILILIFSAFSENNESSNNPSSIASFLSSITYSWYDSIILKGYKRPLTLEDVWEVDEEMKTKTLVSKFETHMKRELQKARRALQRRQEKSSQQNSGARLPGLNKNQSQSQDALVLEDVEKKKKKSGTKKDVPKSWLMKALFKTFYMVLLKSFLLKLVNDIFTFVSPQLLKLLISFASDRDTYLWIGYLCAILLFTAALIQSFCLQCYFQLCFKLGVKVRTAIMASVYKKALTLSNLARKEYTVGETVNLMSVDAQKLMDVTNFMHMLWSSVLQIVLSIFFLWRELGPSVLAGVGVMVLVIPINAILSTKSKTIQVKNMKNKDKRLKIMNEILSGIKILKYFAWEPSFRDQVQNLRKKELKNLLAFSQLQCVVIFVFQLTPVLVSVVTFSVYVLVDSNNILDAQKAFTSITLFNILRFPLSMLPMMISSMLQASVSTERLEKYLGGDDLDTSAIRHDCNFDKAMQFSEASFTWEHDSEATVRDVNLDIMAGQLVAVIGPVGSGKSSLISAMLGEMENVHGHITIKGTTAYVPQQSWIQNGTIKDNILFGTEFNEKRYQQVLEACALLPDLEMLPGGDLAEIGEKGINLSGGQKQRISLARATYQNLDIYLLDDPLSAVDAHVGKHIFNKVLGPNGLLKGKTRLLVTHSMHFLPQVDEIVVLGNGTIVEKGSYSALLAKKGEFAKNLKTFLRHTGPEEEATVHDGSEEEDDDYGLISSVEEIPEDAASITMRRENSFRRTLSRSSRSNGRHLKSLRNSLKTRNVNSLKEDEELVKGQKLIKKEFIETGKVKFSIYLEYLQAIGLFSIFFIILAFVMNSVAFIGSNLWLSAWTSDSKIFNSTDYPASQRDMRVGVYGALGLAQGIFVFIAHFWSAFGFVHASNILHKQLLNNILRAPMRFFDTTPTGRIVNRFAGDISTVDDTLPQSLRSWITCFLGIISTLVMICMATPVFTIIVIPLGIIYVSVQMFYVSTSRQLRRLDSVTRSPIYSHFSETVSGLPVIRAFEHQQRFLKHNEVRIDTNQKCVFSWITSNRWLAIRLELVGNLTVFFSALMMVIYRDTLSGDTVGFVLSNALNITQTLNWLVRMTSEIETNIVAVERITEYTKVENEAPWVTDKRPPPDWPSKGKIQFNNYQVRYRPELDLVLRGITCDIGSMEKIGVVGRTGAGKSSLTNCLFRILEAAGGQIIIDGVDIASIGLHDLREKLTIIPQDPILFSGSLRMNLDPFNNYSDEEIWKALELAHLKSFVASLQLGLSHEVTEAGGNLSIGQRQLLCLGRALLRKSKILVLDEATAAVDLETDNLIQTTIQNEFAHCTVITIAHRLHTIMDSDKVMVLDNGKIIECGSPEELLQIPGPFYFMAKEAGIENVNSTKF

Take `CO[C@H]1CN(c2ncc(C(=O)O)s2)CC[C@H]1NC(=O)c1[nH]c(C)c(Cl)c1Cl`: the MIC in the data set with Haemophilus influenzae is 0.18 µg/mL (≈ 0.415 µM); against Moraxella catarrhalis, 0.031 µg/mL (≈ 0.0715 µM); against Streptococcus pneumoniae it was 0.016 µg/mL (≈ 0.0369 µM); against Escherichia coli [10] it was 0.18 µg/mL (≈ 0.415 µM); against Staphylococcus aureus [13], 0.32 µg/mL (≈ 0.738 µM); against Staphylococcus aureus [15], 0.5 µg/mL (≈ 1.15 µM). Moreover, in the data set on Escherichia coli [17], the MIC is 64 µg/mL (≈ 148 µM). For the same compound, the figures for the concentration for half-maximal inhibition (IC50) (at DNA gyrase subunit B; in data set [1]; in data set [14]) were less than 0.01 µM, more than 200 µM and more than 200 µM, respectively. Moreover, the EC50 in [2] turned out to be 38 µM; in [5] it was 71 µM. The compound also registered a pKa in data set [3] of 3.6. Further, the bioavailability in data set [4] amounted to 6.7%. The Ratio in data set [6] is listed as 7. Moreover, the fraction unbound in [7] amounted to 0.071; in data set [11] it was 0.22. The clearance in [8] worked out at 26 mL/min/kg; in data set [9] it was 9.1 mL/min/kg; in data set [12], 34 mL/min/kg; in data set [16], 99 mL/min/kg; in data set [18], 52 mL/min/kg.

With `CO[C@H]1CN(c2nc(C)c(C(=O)O)s2)CC[C@H]1NC(=O)c1[nH]c(C)c(Cl)c1Cl`, the MIC against Streptococcus pyogenes is less than 0.008 µg/mL; with Haemophilus influenzae (setting [24]) it was 0.072 µg/mL (≈ 0.161 µM); in the data set with Moraxella catarrhalis (setting [25]), 0.008 µg/mL (≈ 0.0179 µM); in the data set with Streptococcus pneumoniae (setting [26]), 0.013 µg/mL (≈ 0.0291 µM); with Escherichia coli [10] (setting [27]), 0.25 µg/mL (≈ 0.559 µM); with Staphylococcus aureus [13] (setting [28]) it was 0.031 µg/mL (≈ 0.0693 µM). The values for the MIC in the data set with Staphylococcus aureus [15] (setting [28]) and with Escherichia coli [17] (setting [29]) were 0.053 µg/mL (≈ 0.118 µM) and more than 8 µg/mL, respectively. In data set [19], this compound yielded a logD of 1.2. The half-inhibitory concentration (IC50) at DNA gyrase subunit B was less than 0.01 µM. For the same compound, the Ratio in data set [6] is recorded as 2.9. For the same compound, in [7], the fraction unbound stood at 0.018. The compound further returned a solubility in [20] of 450 µM (≈ 201 µg/mL). Also, the clearance in data set [18] was 26 mL/min/kg.

With `CO[C@H]1CN(c2nc(-c3cnccn3)c(C(=O)O)s2)CC[C@H]1NC(=O)c1[nH]c(C)c(Cl)c1Cl`, the MIC in the data set with Streptococcus pyogenes was 0.01 µg/mL (≈ 0.0196 µM); with Haemophilus influenzae (setting [24]), 0.13 µg/mL (≈ 0.254 µM); with Moraxella catarrhalis (setting [25]) it was 0.008 µg/mL (≈ 0.0156 µM); with Streptococcus pneumoniae (setting [26]), 0.007 µg/mL (≈ 0.0137 µM); in the data set with Escherichia coli [10] (setting [27]), 0.5 µg/mL (≈ 0.978 µM); in the data set with Staphylococcus aureus [13] (setting [28]), 0.031 µg/mL (≈ 0.0606 µM). The MIC was 0.018 µg/mL (≈ 0.0352 µM) with Staphylococcus aureus [15] (setting [28]) and more than 8 µg/mL in the data set on Escherichia coli [17] (setting [29]). Further, the pH-dependent lipophilicity (logD) in data set [19] stood at 1.2. At DNA gyrase subunit B, this compound showed a 50% inhibitory concentration (IC50) of less than 0.01 µM. In data set [3], this compound yielded a pKa of 5.4. In addition, the Ratio in data set [6] came to 0.46. Besides, the unbound share (fraction unbound) is 0.039 in data set [7], 0.13 in data set [11], 0.074 in data set [22] and 0.0715 in [23]. Further, the clearance was 0.73 mL/min/kg in [8] and 2.7 mL/min/kg in [18]. For the same compound, in [21], the bioavailability was 18%. In data set [20], this compound yielded a solubility of 540 µM (≈ 276 µg/mL).

Take `COCC(COC)(COC)NC(=O)c1nc(N2CC[C@@H](NC(=O)c3[nH]c(C)c(Cl)c3Cl)[C@@H](OC)C2)sc1C(=O)O`: the MIC against Streptococcus pyogenes was 0.016 µg/mL (≈ 0.0257 µM); with Haemophilus influenzae (setting [24]) it was 0.15 µg/mL (≈ 0.241 µM); in the data set on Moraxella catarrhalis (setting [25]), 0.008 µg/mL (≈ 0.0129 µM); in the data set with Streptococcus pneumoniae (setting [26]), 0.016 µg/mL (≈ 0.0257 µM); in the data set with Escherichia coli [10] (setting [27]), 1.3 µg/mL (≈ 2.09 µM); with Staphylococcus aureus [13] (setting [28]), 0.031 µg/mL (≈ 0.0498 µM). Besides, the MIC in the data set on Staphylococcus aureus [15] (setting [28]) came out at 0.031 µg/mL (≈ 0.0498 µM); with Escherichia coli [17] (setting [29]), 29 µg/mL (≈ 46.6 µM). Also, the logD in data set [19] came to 1.9. Moreover, on DNA gyrase subunit B, the IC50 was less than 0.01 µM. Further, the Ratio in data set [6] was 0.66. This compound showed a fraction unbound in data set [7] of 0.047. Further, in data set [20], the solubility was found to be 720 µM (≈ 448 µg/mL). In addition, the clearance in data set [18] worked out at 18 mL/min/kg.

Consider `CNC(=O)c1nc(N2CC[C@@H](NC(=O)c3[nH]c(C)c(Cl)c3Cl)[C@@H](OC)C2)sc1C(=O)O`, for which the MIC against Streptococcus pyogenes worked out at 0.013 µg/mL (≈ 0.0265 µM); in the data set on Haemophilus influenzae (setting [24]) it was 0.14 µg/mL (≈ 0.285 µM); in the data set with Moraxella catarrhalis (setting [25]), 0.011 µg/mL (≈ 0.0224 µM); in the data set on Streptococcus pneumoniae (setting [26]) it was 0.016 µg/mL (≈ 0.0326 µM); in the data set with Escherichia coli [10] (setting [27]), 0.3 µg/mL (≈ 0.612 µM); in the data set on Staphylococcus aureus [13] (setting [28]), 0.063 µg/mL (≈ 0.128 µM). The MIC in the data set on Staphylococcus aureus [15] (setting [28]) was 0.063 µg/mL (≈ 0.128 µM); in the data set with Escherichia coli [17] (setting [29]) it was 18 µg/mL (≈ 36.7 µM). Moreover, the logD in [19] is 1.3. The half-inhibitory concentration (IC50) against DNA gyrase subunit B is less than 0.01 µM. The Ratio in data set [6] was determined as 3.15. Further, the fraction unbound in data set [7] stood at 0.02. In [20], this compound gave a solubility of 56 µM (≈ 27.5 µg/mL). For the same compound, the clearance in data set [18] came out at 14 mL/min/kg.

The values above are taken from ChEMBL document CHEMBL3352173, “Optimization of pyrrolamide topoisomerase II inhibitors toward identification of an antibacterial clinical candidate (AZD5099)” (J Med Chem, 2014).
